Our source for the Kd, Activity and IC50 values is ChEMBL document CHEMBL3352086, “Structure-based design and development of functionalized Mercaptoguanine derivatives as inhibitors of the folate biosynthesis pathway enzyme 6-hydroxymethyl-7,8-dihydropterin pyrophosphokinase from Staphylococcus aureus” (J Med Chem, 2014).

Test [1] has as its target T1, 2-amino-4-hydroxy-6-hydroxymethyldihydropteridin e pyrophosphokinase (Staphylococcus aureus, UniProt X5EH84).
T1 sequence (X5EH84 whole entry): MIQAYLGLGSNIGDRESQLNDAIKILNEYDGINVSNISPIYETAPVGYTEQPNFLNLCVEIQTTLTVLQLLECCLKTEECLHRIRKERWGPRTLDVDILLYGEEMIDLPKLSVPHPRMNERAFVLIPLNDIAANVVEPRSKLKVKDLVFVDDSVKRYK
In words: Binding affinity to Staphylococcus aureus recombinant HPPK by surface plasmon resonance analysis in presence of ATP. The method, boiled down:
(§1)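 Ni/NHS-EDC capture-coupled on an NTA chip (SaHPPK loaded at 225 μg mL⁻¹, ~5400 RU; EcDHPS at 80 μg mL⁻¹, ~7200 RU), with a USP7 control surface. Analytes were 3-fold serially diluted, with 30 s contact at 60 μL min⁻¹ and 60 s dissociation, in duplicate or more. Responses were double-referenced and equilibrium responses fit to a 1:1 steady-state model.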

Another test addresses T2, Dihydropteroate synthase (Bacteria, UniProt P0AC13).
T2 sequence (P0AC13 whole entry): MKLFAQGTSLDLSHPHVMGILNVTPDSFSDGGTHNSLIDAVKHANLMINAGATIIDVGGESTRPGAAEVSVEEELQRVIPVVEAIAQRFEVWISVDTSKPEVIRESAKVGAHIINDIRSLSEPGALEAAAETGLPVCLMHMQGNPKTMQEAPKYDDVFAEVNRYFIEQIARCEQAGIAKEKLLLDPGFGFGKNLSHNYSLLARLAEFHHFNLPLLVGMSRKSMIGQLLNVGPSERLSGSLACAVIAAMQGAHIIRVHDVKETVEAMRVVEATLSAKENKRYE
In words: Binding affinity to Escherichia coli DHPS by surface plasmon resonance analysis. Put shortly: as §1

Test [2] has as its target T1, 2-amino-4-hydroxy-6-hydroxymethyldihydropteridin e pyrophosphokinase. In words: Binding affinity to Staphylococcus aureus recombinant HPPK by surface plasmon resonance analysis. The method, boiled down:
as §1

Test [3] addresses T3, 2-amino-4-hydroxy-6-hydroxymethyldihydropteridin e pyrophosphokinase (Staphylococcus aureus) (UniProt X5EH84).
T3 sequence (whole entry): T1 sequence (X5EH84 whole entry)
The test is described as follows: Binding affinity to Staphylococcus aureus HPPK in presence of AMPCPP by 2D 15N HSQC NMR spectroscopy. The method, boiled down:
(§2)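 ¹⁵N-labelled SaHPPK was expressed in E. coli BL21(DE3) in minimal medium with ¹⁵N ammonium chloride. 2D ¹⁵N HSQC spectra used ~120 μM SaHPPK in 50 mM HEPES pH 8 with 10 mM Mg²⁺ and saturating AMPCPP. Ligand was titrated to saturation from a 50 mM DMSO-d₆ stock, and binding was tracked by backbone amide chemical shift perturbations.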

Test [4] addresses T3, 2-amino-4-hydroxy-6-hydroxymethyldihydropteridin e pyrophosphokinase (Staphylococcus aureus). The test is described as follows: Binding affinity to Staphylococcus aureus HPPK in presence of ATP by NMR spectroscopy.
The target is the same in test [5]. In words: Binding affinity to Staphylococcus aureus HPPK in presence of AMPCPP by NMR spectroscopy. The method, boiled down: as §2
Test [6] shares this target. In words: Binding affinity to Staphylococcus aureus HPPK in absence of ATP by NMR spectroscopy.
The target of test [7] is T1, 2-amino-4-hydroxy-6-hydroxymethyldihydropteridin e pyrophosphokinase. The test is described as follows: Inhibition of Staphylococcus aureus HPPK after 20 mins by luciferase reporter gene assay. The method, boiled down: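 Kinase-Glo ATP-depletion assay: HPPK 0.4 ng μL⁻¹ with 0.3 μM pterin and 0.2 μM ATP in 100 mM Tris-HCl pH 8.5, 10 mM MgCl₂, 0.01% BSA, 0.01% Tween 20, 10 mM β-mercaptoethanol. Compound added from 50% DMSO solution; 20 min at room temperature, then stopped with Kinase-Glo reagent and luminescence read 10 min later. Triplicates; IC50 from sigmoidal dose–response fit.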

Test [8] shares this target. The test is described as follows: Binding affinity to Staphylococcus aureus HPPK by isothermal calorimetry.

The source made the active and inactive calls. The rule behind the calls is not given here.

Take `CC(=O)CSc1nc2c(=O)[nH]c(N)nc2[nH]1`: the dissociation constant Kd in [1] was 1.85 µM; on Dihydropteroate synthase, 7.8 µM; in test [2] it was 42.7 µM.

As for `COc1ccc(C(=O)CSc2nc3nc(N)[nH]c(=O)c3[nH]2)cc1`, the outcome in test [3], in [4] and in test [5] was Active. Besides, the figures for the dissociation constant (Kd) (in test [1]; on Dihydropteroate synthase; in test [2]) were 1.09 µM, 3.9 µM and 76.6 µM, respectively. In addition, the outcome in [6] was inactive.

As for `Nc1nc2[nH]c(SCc3ccccc3)nc2c(=O)[nH]1`, the values for the Kd (in test [1]; at Dihydropteroate synthase; in test [2]) were 1.79 µM, 43.9 µM and 13.5 µM, respectively.

Turning to `Nc1nc2[nH]c(SCc3ccccc3C(F)(F)F)nc2c(=O)[nH]1`, the figures for the dissociation constant (Kd) (in test [1]; on Dihydropteroate synthase; in [2]) were 2.81 µM, 9.74 µM and 7.26 µM, respectively.

Take `Nc1nc2[nH]c(S)nc2c(=O)[nH]1`: the Kd is 12.6 µM in test [1], 76.2 µM on Dihydropteroate synthase, 11 µM in test [8] and 10.8 µM in test [2]. Also, the IC50 in test [7] amounted to 41 µM.

Regarding `Nc1nc2[nH]c(SCC(=O)c3ccc(-c4ccccc4)cc3)nc2c(=O)[nH]1`, the dissociation constant Kd was 0.81 µM in test [1], 8.4 µM on Dihydropteroate synthase and 21.5 µM in test [2].

In the case of `N#Cc1ccc(CSc2nc3nc(N)[nH]c(=O)c3[nH]2)cc1`, the dissociation constant (Kd) in test [1] amounted to 0.66 µM; on Dihydropteroate synthase, 12.3 µM; in test [2], 11.1 µM.

For the molecule `Nc1nc2nc(SCC(=O)c3ccccc3)[nH]c2c(=O)[nH]1`, the Kd was 1.4 µM in test [1], 3.9 µM at Dihydropteroate synthase and 10.3 µM in test [2].

For `Nc1nc2[nH]c(SCc3ccccc3F)nc2c(=O)[nH]1`, the Kd came to 0.45 µM in test [1], 8.5 µM on Dihydropteroate synthase and 4.3 µM in [2]. 24.9 µM corresponded to half-maximal inhibition in test [7] (IC50).

For the molecule `CC(Sc1nc2nc(N)[nH]c(=O)c2[nH]1)C(=O)c1ccccc1` (stereo not drawn), the equilibrium dissociation constant (Kd) in [1] is 1.8 µM; on Dihydropteroate synthase, 8.2 µM; in test [2], 7.5 µM.

As for `COc1ccc(CCSc2nc3c(=O)[nH]c(N)nc3[nH]2)cc1`, the results for the equilibrium dissociation constant (Kd) (in test [1]; at Dihydropteroate synthase; in [2]) were 7.8 µM, 14.2 µM and 73.5 µM, respectively.

As for `COc1ccccc1C(=O)CSc1nc2nc(N)[nH]c(=O)c2[nH]1`, the dissociation constant (Kd) in [1] is 2.8 µM; at Dihydropteroate synthase, 1.6 µM; in test [2] it was 21.7 µM.
